# According to ChEMBL document CHEMBL2163267, “Novel N-linked aminopiperidine inhibitors of bacterial topoisomerase type II with reduced pK(a): antibacterial agents with an improved safety profile” (J Med Chem, 2012):
# Tests used:
# [1] = system: Mus musculus; test: AUC (infinity) in CD1 mouse infected with methicillin-resistant Staphylococcus aureus ARC 1692 at 80 mg/kg/day, ip; format: ADME, organism-based, Plasma; set-up: dose 80 mg/kg/day, time infinity, route intraperitoneal; settings: in vivo
# [2] = system: Staphylococcus aureus; test: Antibacterial activity against community acquired methicillin-resistant Staphylococcus aureus ARC 3189 after 18 to 24 hrs by CLSI broth microdilution method; format: functional
# How it was run: (§1)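 CLSI broth microdilution in Mueller Hinton Broth 2. Inocula prepared from blood agar plates grown at 35 °C for 18–24 h. Compound in DMSO, 2% DMSO final, 11 doubling dilutions from 64 to 0.06 μg/mL. Plates read at 620 nm.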
# [3] = system: Mus musculus; test: AUC (infinity) in CD1 mouse infected with methicillin-resistant Staphylococcus aureus ARC 1692 at 40 mg/kg/day, ip; format: ADME, organism-based, Plasma; set-up: dose 40 mg/kg/day, time infinity, route intraperitoneal; settings: in vivo
# [4] = system: Staphylococcus aureus; test: Antibacterial activity against linezolid-resistant Staphylococcus aureus ARC 3583 after 18 to 24 hrs by CLSI broth microdilution method; format: functional; how it was run: as §1
# [5] = system: Staphylococcus aureus; test: Antibacterial activity against vancomycin-resistant Staphylococcus aureus ARC 3186 after 18 to 24 hrs by CLSI broth microdilution method; format: functional; how it was run: as §1
# [6] = system: Staphylococcus aureus; test: Antibacterial activity against hospital acquired methicillin-resistant Staphylococcus aureus ARC 1692 after 18 to 24 hrs by CLSI broth microdilution method; format: functional; how it was run: as §1
# [7] = system: Staphylococcus aureus; test: Antibacterial activity against methicillin-resistant Staphylococcus aureus ARC 1692 in ABT-treated CD1 mouse neutropenic thigh infection model assessed as reduction in log10 CFU per gram of thigh at 80 mg/kg/day, ip qd starting 2 hrs post-infection measured after 24 hrs; format: functional; settings: route intraperitoneal
# [8] = system: Staphylococcus aureus; test: Antibacterial activity against methicillin-resistant Staphylococcus aureus ARC 1692 in ABT-treated CD1 mouse neutropenic thigh infection model assessed as reduction in log10 CFU per gram of thigh at 40 mg/kg/day, ip qd starting 2 hrs post-infection measured after 24 hrs; format: functional; settings: route intraperitoneal
# [9] = target: T1, Voltage-gated inwardly rectifying potassium channel KCNH2 (Homo sapiens, UniProt Q12809); test: Displacement of [3H]-astemizole from human ERG expressed in HEK293 cells after 60 mins by liquid scintillation counter; format: cell-based
# T1 sequence (Q12809 whole entry, the tested form may be a part): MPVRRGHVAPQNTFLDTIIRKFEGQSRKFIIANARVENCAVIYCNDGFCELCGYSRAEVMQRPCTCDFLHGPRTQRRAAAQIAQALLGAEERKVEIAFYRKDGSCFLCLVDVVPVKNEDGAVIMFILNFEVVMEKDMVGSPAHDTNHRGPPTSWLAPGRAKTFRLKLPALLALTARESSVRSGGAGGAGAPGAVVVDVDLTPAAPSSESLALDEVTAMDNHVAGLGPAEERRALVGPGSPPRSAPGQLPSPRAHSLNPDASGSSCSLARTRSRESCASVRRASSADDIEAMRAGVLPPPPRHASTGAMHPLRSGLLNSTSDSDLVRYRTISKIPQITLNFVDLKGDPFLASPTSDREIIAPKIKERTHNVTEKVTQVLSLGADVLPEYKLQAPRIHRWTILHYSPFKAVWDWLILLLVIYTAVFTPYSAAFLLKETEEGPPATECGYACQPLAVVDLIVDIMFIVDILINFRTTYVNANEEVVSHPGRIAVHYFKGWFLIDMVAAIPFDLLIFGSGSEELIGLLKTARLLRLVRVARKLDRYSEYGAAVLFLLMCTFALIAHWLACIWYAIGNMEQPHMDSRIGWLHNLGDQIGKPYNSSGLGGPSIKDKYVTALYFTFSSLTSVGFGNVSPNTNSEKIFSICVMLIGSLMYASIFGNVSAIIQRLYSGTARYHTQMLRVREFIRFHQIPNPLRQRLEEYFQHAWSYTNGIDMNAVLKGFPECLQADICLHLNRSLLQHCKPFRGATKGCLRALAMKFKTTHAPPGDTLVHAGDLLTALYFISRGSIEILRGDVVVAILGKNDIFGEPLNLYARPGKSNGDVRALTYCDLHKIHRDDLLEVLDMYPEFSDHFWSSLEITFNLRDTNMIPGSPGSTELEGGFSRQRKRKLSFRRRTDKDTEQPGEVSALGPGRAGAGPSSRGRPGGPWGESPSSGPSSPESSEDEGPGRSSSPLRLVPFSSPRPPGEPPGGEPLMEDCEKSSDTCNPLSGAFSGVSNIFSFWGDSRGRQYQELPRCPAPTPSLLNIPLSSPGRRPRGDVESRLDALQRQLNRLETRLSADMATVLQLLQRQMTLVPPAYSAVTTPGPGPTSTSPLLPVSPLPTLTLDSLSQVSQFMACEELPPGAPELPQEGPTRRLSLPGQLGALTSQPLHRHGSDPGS
# [10] = AUC in Wistar Han rat at 10 mg/kg, iv administered as infusion; format: ADME, organism-based; set-up: dose 10 mg/kg, route intravenous; settings: plasma
# How it was run: (§2)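 Single iv dose (3 mg/kg bolus, or 10 mg/kg infusion, per line). Rats in groups of three, bolus via cannulated jugular vein. Male beagle dogs (n = 3), iv as 15 min infusion, sampled 0 to 24 h. Serial whole-blood samples taken at time intervals. Plasma levels measured by LC-MS/MS. Parameters estimated by non-compartmental analysis.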
# [11] = system: Staphylococcus aureus; test: Antibacterial activity against methicillin-susceptible Staphylococcus aureus after 18 to 24 hrs by CLSI broth microdilution method; format: functional
# [12] = system: Pseudomonas aeruginosa; test: Antibacterial activity against Pseudomonas aeruginosa PAO1 after 18 to 24 hrs by CLSI broth microdilution method; format: functional
# [13] = system: Escherichia coli; test: Antibacterial activity against Escherichia coli W3110 after 18 to 24 hrs by CLSI broth microdilution method; format: functional
# [14] = system: Mus musculus; test: AUC (infinity) in CD1 mouse infected with methicillin-resistant Staphylococcus aureus ARC 1692 at 20 mg/kg/day, ip; format: ADME, organism-based, Plasma; set-up: dose 20 mg/kg/day, time infinity, route intraperitoneal; settings: in vivo
# [15] = target: T1, Voltage-gated inwardly rectifying potassium channel KCNH2; test: Inhibition of human ERG by Ionworks assay
# [16] = system: Rattus norvegicus; test: Volume of distribution in Wistar Han rat at 10 mg/kg, iv administered as infusion and po; format: ADME, organism-based; set-up: dose 10 mg/kg, route oral; settings: in vivo; how it was run: as §2
# [17] = Half life in Beagle dog at 10 mg/kg, iv administered as infusion and po; format: ADME, organism-based, Canis lupus familiaris; set-up: dose 10 mg/kg, route oral; settings: in vivo
# [18] = system: Canis familiaris; test: Volume of distribution in Beagle dog at 10 mg/kg, iv administered as infusion and po; format: ADME, organism-based, Canis lupus familiaris; set-up: dose 10 mg/kg, route oral; settings: in vivo; how it was run: as §2
# [19] = Intrinsic clearance in Wistar Han rat hepatocytes measured per 10^6 cells; format: ADME, cell-based, Hepatocyte; settings: read-out: CLH
# [20] = Fraction unbound in human plasma at 10 uM by equilibrium dialysis method; format: ADME, cell-free
# How it was run: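 Equilibrium dialysis. Compound at 10 μM in the plasma (donor) chamber against phosphate buffer, rotated at 37 °C for 16 h. Drug in the plasma and buffer samples quantified by LC-MS/MS after methanol protein precipitation with internal standard. Standard curve 10 nM to 10 μM.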
# [21] = Octanol-phosphate buffer partition coefficient, log D of the compound at pH 7.4 by shake flask method; format: physicochemical
# How it was run: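 Shake-flask partition between n-octanol and 10 mM phosphate buffer at pH 7.4. Shaken 1 h at 1200 rpm to reach equilibrium. Phases analysed by LC/UV, with MS for mass confirmation.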
# [22] = system: Staphylococcus aureus; test: Antibacterial activity against methicillin-resistant Staphylococcus aureus ARC 1692 in ABT-treated CD1 mouse neutropenic thigh infection model assessed as reduction in log10 CFU per gram of thigh at 20 mg/kg/day, ip qd starting 2 hrs post-infection measured after 24 hrs; format: functional; settings: route intraperitoneal
# [23] = AUC in Beagle dog at 10 mg/kg, iv administered as infusion; format: ADME, organism-based, Canis lupus familiaris; set-up: dose 10 mg/kg, route intravenous; settings: plasma; how it was run: as §2
# [24] = system: Staphylococcus aureus; test: Antibacterial activity against methicillin-resistant Staphylococcus aureus ARC 1692 in ABT-treated CD1 mouse neutropenic thigh infection model assessed as reduction in log10 CFU per gram of thigh at 60 mg/kg/day, ip qd starting 2 hrs post-infection measured after 24 hrs; format: functional; settings: route intraperitoneal
# [25] = Dissociation constant, pKa of the compound by pH metric assay; format: physicochemical
# How it was run: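 pH-metric titration on an automated titrator, run in triplicate. Accuracy about 0.02 log units.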
# [26] = system: Streptococcus pneumoniae; test: Antibacterial activity against penicillin-susceptible Streptococcus pneumoniae D39 after 18 to 24 hrs by CLSI broth microdilution method; format: functional
# [27] = Intrinsic clearance in human hepatocytes measured per 10^6 cells; format: ADME, cell-based, Hepatocyte; settings: read-out: CLH
# [28] = Inhibition of Escherichia coli DNA topoisomerase 4 subunit ParC/DNA topoisomerase 4 subunit ParE ATPase activity after 24 hrs by malachite green staining-based colorimetric assay
# [29] = Oral bioavailability in Beagle dog at 10 mg/kg; format: ADME, organism-based, Canis lupus familiaris; settings: in vivo
# How it was run: (§3)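 Bioavailability from a 10 mg/kg oral dose, by gavage in rats (groups of three) or orally in male beagle dogs (n = 3). Plasma sampled serially over time (dogs 0 to 24 h). Levels measured by LC-MS/MS and referenced to iv dosing. Parameters from non-compartmental analysis.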
# [30] = system: Cavia porcellus; test: Cardiotoxicity in iv dosed guinea pig assessed as change in MAPD90 at 67 uM total plasma concentration; format: toxicity, organism-based; settings: in vivo
# How it was run: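 Male guinea pigs anaesthetized with Nembutal, tracheotomized and mechanically ventilated. Compound given iv in two 17 min infusion periods with cardiac pacing. Monophasic action potential recorded continuously and MAPD90 taken. Blood drawn at each dose level for plasma concentration. Vehicle controls run in separate cohorts; n = 6.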
# [31] = Half life in Wistar Han rat at 10 mg/kg, iv administered as infusion and po; format: ADME, organism-based; set-up: dose 10 mg/kg, route oral; settings: in vivo
# [32] = system: Mus musculus; test: AUC (infinity) in CD1 mouse infected with methicillin-resistant Staphylococcus aureus ARC 1692 at 60 mg/kg/day, ip; format: ADME, organism-based, Plasma; set-up: dose 60 mg/kg/day, time infinity, route intraperitoneal; settings: in vivo
# [33] = Intrinsic clearance in Beagle dog hepatocytes measured per 10^6 cells; format: ADME, cell-based, Canis lupus familiaris, Hepatocyte; settings: read-out: CLH
# [34] = Oral bioavailability in Wistar Han rat at 10 mg/kg; format: ADME, organism-based; settings: in vivo; how it was run: as §3
smiles,measurement,setting,value
C[C@H]1COc2c(N3CCN(C)CC3)c(F)cc3c(=O)c(C(=O)O)cn1c23.C[C@H]1COc2c(N3CCN(C)CC3)c(F)cc3c(=O)c(C(=O)O)cn1c23.O [LEVOFLOXACIN],AUC,[1],11 µg/h/mL
same,MIC,[2],8 µg/mL
same,AUC,[3],4 µg/h/mL
same,MIC,[4],> 16 µg/mL
same,MIC,[5],16 µg/mL
same,MIC,[6],0.125 µg/mL
same,log10cfu,[7],1.4
same,log10cfu,[8],0.3
N#Cc1ccc2ccc(=O)n(CCN3CC[C@H](NCc4cc5c(cn4)OCCO5)[C@H](F)C3)c2c1,MIC,[2],0.06 µg/mL
same,IC50,[9],> 200 µM
same,AUC,[10],3100 ng·h/mL
same,MIC,[11],0.06 µg/mL
same,AUC,[3],37 µg/h/mL
same,MIC,[4],0.125 µg/mL
same,MIC,[12],> 8 µg/mL
same,MIC,[5],0.015 µg/mL
same,MIC,[13],4 µg/mL
same,AUC,[14],18 µg/h/mL
same,IC50,[15],233 µM
same,MIC,[6],0.125 µg/mL
same,Vd,[16],3 L/kg
same,half-life,[17],3.4 h
same,Vd,[18],1.5 L/kg
same,hepatocyte CLint,[19],13 µL/min/1e6 cells
same,fraction unbound at 10 µM,[20],0.25
same,logD,[21],0.96
same,log10cfu,[22],0.1
same,AUC,[23],27000 ng·h/mL
same,log10cfu,[24],1.5
same,pKa,[25],7.03
same,MIC,[26],0.13 µg/mL
same,hepatocyte CLint,[27],5.2 µL/min/1e6 cells
same,IC50,[28],0.048 µM
same,bioavailability,[29],60%
same,Activity,[30],Non-toxic
same,half-life,[31],0.9 h
same,AUC,[32],53 µg/h/mL
same,log10cfu,[8],1
same,hepatocyte CLint,[33],4.5 µL/min/1e6 cells
same,bioavailability,[34],18%
